Laboratory results reported in ChEMBL document CHEMBL4680248 (Eur J Med Chem, 2020).
Calls of active or inactive are those of the source. No cut-off for these calls is given here.

Assays:
Xenopus laevis = assay: Anesthetic activity in Xenopus laevis tadpoles assessed as increase in loss of righting reflex incubated for 30 to 60 mins; type: functional, organism-based
[1] = molecular target: T1, GABA-A receptor; alpha-1/beta-3/gamma-2 (Homo sapiens, UniProt P14867+P18507+P28472); assay: Positive allosteric modulation of GABAA alpha1beta3gamma2L in HEK cell plasma membrane assessed as increase in [3H]muscimol binding measured after 10 mins by liquid scintillation counting method; type: cell membranes
T1 sequence (P14867 whole entry): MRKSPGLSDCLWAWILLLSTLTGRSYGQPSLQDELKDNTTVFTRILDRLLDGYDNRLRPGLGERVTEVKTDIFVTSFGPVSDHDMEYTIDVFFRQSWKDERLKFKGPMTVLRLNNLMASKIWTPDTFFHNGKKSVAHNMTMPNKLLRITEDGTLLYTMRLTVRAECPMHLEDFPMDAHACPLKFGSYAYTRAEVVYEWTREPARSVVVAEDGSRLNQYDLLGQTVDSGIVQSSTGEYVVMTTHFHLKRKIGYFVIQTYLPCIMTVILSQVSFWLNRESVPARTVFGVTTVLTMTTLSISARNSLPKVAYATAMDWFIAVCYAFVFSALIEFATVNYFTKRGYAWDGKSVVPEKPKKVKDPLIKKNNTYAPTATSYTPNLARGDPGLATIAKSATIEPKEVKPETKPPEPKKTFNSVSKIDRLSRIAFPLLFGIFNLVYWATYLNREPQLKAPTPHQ
T1 sequence (P18507 whole entry): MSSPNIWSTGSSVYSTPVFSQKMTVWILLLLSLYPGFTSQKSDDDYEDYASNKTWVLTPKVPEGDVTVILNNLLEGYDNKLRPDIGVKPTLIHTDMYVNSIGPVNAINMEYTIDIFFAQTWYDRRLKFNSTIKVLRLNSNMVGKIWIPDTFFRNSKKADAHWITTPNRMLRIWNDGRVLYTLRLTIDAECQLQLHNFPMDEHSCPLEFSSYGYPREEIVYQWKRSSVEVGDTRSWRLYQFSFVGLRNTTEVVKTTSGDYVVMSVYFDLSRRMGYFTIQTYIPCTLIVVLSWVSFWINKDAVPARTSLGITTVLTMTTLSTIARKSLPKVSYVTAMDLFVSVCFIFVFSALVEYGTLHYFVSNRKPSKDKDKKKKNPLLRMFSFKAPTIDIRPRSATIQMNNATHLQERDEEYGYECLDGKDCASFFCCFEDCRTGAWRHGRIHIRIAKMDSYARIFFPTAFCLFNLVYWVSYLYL
T1 sequence (P28472 whole entry): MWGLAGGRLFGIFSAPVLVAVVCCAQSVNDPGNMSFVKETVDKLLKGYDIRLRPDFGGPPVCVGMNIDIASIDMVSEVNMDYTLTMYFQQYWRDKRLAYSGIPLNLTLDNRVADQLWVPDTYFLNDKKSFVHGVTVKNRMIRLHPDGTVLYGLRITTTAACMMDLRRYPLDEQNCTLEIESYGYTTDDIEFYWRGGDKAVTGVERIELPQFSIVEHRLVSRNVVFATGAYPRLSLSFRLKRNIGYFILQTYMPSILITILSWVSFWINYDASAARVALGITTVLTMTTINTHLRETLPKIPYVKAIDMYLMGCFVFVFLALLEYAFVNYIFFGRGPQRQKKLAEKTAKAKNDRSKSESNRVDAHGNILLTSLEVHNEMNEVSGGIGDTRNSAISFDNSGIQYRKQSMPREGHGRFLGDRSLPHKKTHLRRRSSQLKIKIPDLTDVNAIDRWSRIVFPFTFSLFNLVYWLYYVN
Method in brief: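 HEK293 membranes (100 μg protein) from tetracycline-inducible cells expressing FLAG-tagged human receptors. Incubated 10 min with 2 nM [3H]muscimol (final) and modulator in 10 mM phosphate, 200 mM KCl, 1 mM EDTA, pH 7.4. Filtered on PEI-treated GF/B filters and washed twice with cold buffer. EC50 from fitting a logistic equation (Eqn 1) to pooled concentration-response points from independent experiments.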

[2] = molecular target: T1, GABA-A receptor; alpha-1/beta-3/gamma-2; assay: Inhibition of [3H]R-mTFD-MPAB labelling of GABAA alpha1beta3gamma2L (unknown origin) expressed in Xenopus laevis oocytes assessed as reduction in photoincorporation at M227 residues of beta3 subunit measured after 30 mins in presence of GABA by liquid scintillation counting method; type: cell-based
[3] = molecular target: T2, GABA-A receptor alpha-1/beta-3 (Homo sapiens, UniProt P14867+P28472); assay: Positive allosteric modulation of GABAA alpha1beta3 in HEK cell plasma membrane assessed as increase in [3H]muscimol binding measured after 10 mins by liquid scintillation counting method; type: cell membranes
T2 sequence (P14867 whole entry): T1 sequence (P14867 whole entry)
T2 sequence (P28472 whole entry): T1 sequence (P28472 whole entry)
Method in brief: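 Native membranes from tetracycline-inducible HEK293 cells expressing FLAG-tagged human receptors (100 μg protein), [3H]muscimol 2 nM final, plus modulator in 10 mM phosphate, 200 mM KCl, 1 mM EDTA, pH 7.4; 10 min incubation, filtration on PEI-treated GF/B filters, two cold washes. Concentration-response curves from independent experiments fitted to a Hill equation for EC50 and nH.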

[4] = Toxicity in Xenopus laevis tadpoles
[5] = molecular target: T1, GABA-A receptor; alpha-1/beta-3/gamma-2; assay: Inhibition of [3H]pTFD-di-iPr-BnOH labelling of GABAA alpha1beta3gamma2L (unknown origin) expressed in Xenopus laevis oocytes assessed as reduction in photoincorporation at beta subunit measured after 30 mins in presence of GABA by liquid scintillation counting method; type: cell-based
[6] = molecular target: T1, GABA-A receptor; alpha-1/beta-3/gamma-2; assay: Positive allosteric modulation of GABAA alpha1beta3gamma2L (unknown origin) expressed in Xenopus laevis oocytes assessed as increase in GABA-induced current by two microelectrode voltage-clamp electrophysiology; type: cell-based, Oocyte
Method in brief: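 Human subunit mRNA (0.5–1 ng, α:β:γ 1:1:5) injected into Xenopus oocytes, recorded about 24 h later. Two-electrode voltage clamp at −50 mV, room temperature, ND96 pH 7.6.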

[7] = molecular target: T1, GABA-A receptor; alpha-1/beta-3/gamma-2; assay: Inhibition of [3H]azietomidate labelling of GABAA alpha1beta3gamma2L (unknown origin) expressed in Xenopus laevis oocytes assessed as reduction in photoincorporation at M236 residues of alpha1 subunit measured after 30 mins in presence of GABA by liquid scintillation counting method; type: cell-based, Oocyte
Oocyte [8] = type: cell-based; conditions: Homo sapiens, filed as positive allosteric modulator, dose 8.0 µM
Oocyte [9] = assay: Positive allosteric modulation of GABAA alpha1beta3gamma2L M227W mutant (unknown origin) expressed in Xenopus laevis oocytes assessed as increase in GABA-induced current at 8 uM by two microelectrode voltage-clamp electrophysiology; type: cell-based; conditions: Homo sapiens, filed as positive allosteric modulator
Oocyte [10] = assay: Positive allosteric modulation of GABAA alpha1beta3gamma2L I242W mutant (unknown origin) expressed in Xenopus laevis oocytes assessed as increase in GABA-induced current at 8 uM by two microelectrode voltage-clamp electrophysiology; type: cell-based; conditions: Homo sapiens, filed as positive allosteric modulator
Oocyte [11] = assay: Positive allosteric modulation of GABAA alpha1beta3gamma2L S280W mutant (unknown origin) expressed in Xenopus laevis oocytes assessed as increase in GABA-induced current at 8 uM by two microelectrode voltage-clamp electrophysiology; type: cell-based; conditions: Homo sapiens
Oocyte [12] = assay: Positive allosteric modulation of GABAA alpha1beta3gamma2L S270I mutant (unknown origin) expressed in Xenopus laevis oocytes assessed as increase in GABA-induced current at 8 uM by two microelectrode voltage-clamp electrophysiology; type: cell-based; conditions: Homo sapiens

OCc1ccccc1 [BENZYL ALCOHOL]
EC50 (Xenopus laevis): 2000 µM
EC50 [1]: > 50000 µM

CC(C)c1cc(C2(C(F)(F)F)N=N2)cc(C(C)C)c1CO
EC50 (Xenopus laevis): 2.5 µM
IC50 [2]: 26 µM
EC50 [1]: 7.4 µM
EC50 [3]: 2.9 µM
LC50 [4]: 3.6 µM
IC50 [5]: 18 µM
EC50 [6]: 10 µM
IC50 [7]: 460 µM

C=CCC1(c2cccc(C3(C(F)(F)F)N=N3)c2)C(=O)NC(=O)N(C)C1=O (stereo not drawn)
Activity (Oocyte [8]): Active
Activity (Oocyte [9]): Active
Activity (Oocyte [10]): Active
Activity (Oocyte [11]): inactive
Activity (Oocyte [12]): inactive

OCc1ccc(C2(C(F)(F)F)N=N2)cc1
EC50 (Xenopus laevis): 28 µM
IC50 [2]: 465 µM
EC50 [1]: 700 µM
IC50 [7]: 305 µM

CC(C)c1cccc(C(C)C)c1O [PROPOFOL]
EC50 (Xenopus laevis): 0.63 µM
IC50 [2]: 44 µM
EC50 [1]: 5.4 µM
IC50 [5]: 32 µM
IC50 [7]: 8 µM

CC(C)c1cccc(C(C)C)c1CO
EC50 (Xenopus laevis): 16 µM
IC50 [2]: 243 µM
EC50 [1]: 40 µM
IC50 [7]: 92 µM
